Measured values reported in ChEMBL document CHEMBL3853270, “Influence of Birch Bark Triterpenes on Keratinocytes and Fibroblasts from Diabetic and Nondiabetic Donors” (2016).
Calls of active or inactive are those of the source. No cut-off for these calls is given here.

Experiments:
Assay type in all cases: functional
Fibroblast [1] = experiment: Effect on pro-inflammatory related gene expression in diabetic adult human primary fibroblasts assessed as IL1R1 mRNA levels at 1.96 uM after 6 hrs by qPCR analysis
Summary of the method: (§1)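 Primary human dermal fibroblasts (young or adult nondiabetic, adult diabetic donor) were treated for 6 h against a 0.1% DMSO solvent control. RNA from 320 000 cells per sample was measured by Fluidigm Biomark high-throughput qPCR. Values are fold change relative to solvent control, from four independent experiments, with SD. One-way ANOVA with Bonferroni post-test was applied.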

[2] = Effect on wound healing activity in non-diabetic adult human primary keratinocytes assessed as upregulation of MIP1alpha protein levels at 1.96 uM after 24 hrs by bead-based suspension array analysis; conditions: Keratinocyte
Fibroblast [3] = experiment: Effect on pro-inflammatory related gene expression in non-diabetic young human primary fibroblasts assessed as IL1R1 mRNA levels at 9.81 uM after 6 hrs by qPCR analysis
Keratinocyte [4] = experiment: Effect on pro-inflammatory related gene expression in diabetic adult human primary keratinocytes assessed as IL6 mRNA levels at 1.96 uM after 6 hrs by qPCR analysis
Keratinocyte [5] = experiment: Effect on pro-inflammatory related gene expression in non-diabetic young human primary keratinocytes assessed as IL1R1 mRNA levels at 9.81 uM after 6 hrs by qPCR analysis
Keratinocyte [6] = experiment: Effect on pro-inflammatory related gene expression in non-diabetic young human primary keratinocytes assessed as TNF mRNA levels at 1.96 uM after 6 hrs by qPCR analysis
Fibroblast [7] = experiment: Effect on growth factor related gene expression in non-diabetic young human primary fibroblasts assessed as GDF15 mRNA levels at 9.81 uM after 6 hrs by qPCR analysis; summary of the method: as §1
Keratinocyte [8] = experiment: Effect on chemokines related gene expression in non-diabetic young human primary keratinocytes assessed as IL8 mRNA levels at 1.96 uM after 6 hrs by qPCR analysis
Summary of the method: (§2)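 Primary human keratinocytes (nondiabetic young or adult, diabetic adult donors) were exposed to compound for 6 h, with 0.1% DMSO as solvent control. Total RNA came from 400 000 cells per sample and was assayed on a Fluidigm Biomark high-throughput qPCR chip. Results are fold change vs solvent control, from 2−4 independent experiments on two donors per group, with SD. Groups were compared by one-way ANOVA with Bonferroni post-test.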

Keratinocyte [9] = experiment: Effect on growth factor related gene expression in diabetic adult human primary keratinocytes assessed as VEGFA mRNA levels at 9.81 uM after 6 hrs by qPCR analysis; summary of the method: as §2
Keratinocyte [10] = experiment: Effect on ECM related gene expression in non-diabetic adult human primary keratinocytes assessed as FBN1 mRNA levels at 1.96 uM after 6 hrs by qPCR analysis
Summary of the method: (§3)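 Primary keratinocytes from nondiabetic young and adult and diabetic adult donors; 400 000 cells per sample, 6 h exposure at 1.96 or 9.81 μM. RNA extracted and read on a high-throughput qPCR chip. Results are fold change versus 0.1% DMSO solvent control from 5−7 independent experiments over two donors per group, SD, one-way ANOVA with Bonferroni post-test.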

Fibroblast [11] = experiment: Effect on antioxidant related gene expression in non-diabetic adult human primary fibroblasts assessed as NFE2L2 mRNA levels at 1.96 uM after 6 hrs by qPCR analysis
Fibroblast [12] = experiment: Effect on antioxidant related gene expression in diabetic adult human primary fibroblasts assessed as SOD2 mRNA levels at 1.96 uM after 6 hrs by qPCR analysis
Keratinocyte [13] = experiment: Effect on chemokines related gene expression in non-diabetic adult human primary keratinocytes assessed as CXCL10 mRNA levels at 9.81 uM after 6 hrs by qPCR analysis
Fibroblast [14] = experiment: Effect on antioxidant related gene expression in non-diabetic young human primary fibroblasts assessed as NFE2L2 mRNA levels at 9.81 uM after 6 hrs by qPCR analysis
[15] = Effect on wound healing activity in diabetic adult human primary keratinocytes assessed as upregulation of MIF protein levels at 1.96 uM after 24 hrs by bead-based suspension array analysis; conditions: Keratinocyte
Fibroblast [16] = experiment: Effect on growth factor related gene expression in diabetic adult human primary fibroblasts assessed as VEGFA mRNA levels at 9.81 uM after 6 hrs by qPCR analysis; summary of the method: as §1
Keratinocyte [17] = experiment: Effect on MMP1 mRNA expression levels in diabetic adult human primary keratinocytes at 9.81 uM after 6 hrs by qPCR analysis; summary of the method: as §3
Fibroblast [18] = experiment: Effect on growth factor related gene expression in non-diabetic young human primary fibroblasts assessed as VEGFA mRNA levels at 1.96 uM after 6 hrs by qPCR analysis; summary of the method: as §1
Keratinocyte [19] = experiment: Effect on cellular connection related gene expression in non-diabetic adult human primary keratinocytes assessed as GJB2 mRNA levels at 1.96 uM after 6 hrs by qPCR analysis
Fibroblast [20] = experiment: Effect on actin cytoskeleton in human diabetic primary fibroblasts assessed as formation of thin elongated cellular body at 10 nM after 2 hrs by rhodamine phalloidin-staining based fluorescence microscopic analysis
Summary of the method: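 Subconfluent cells on glass coverslips, collagen type I coated for fibroblasts; keratinocytes starved 2 days before stimulation. Exposure 2 h, then rhodamine-phalloidin staining (1:25 in PBS) and fluorescence microscopy. Controls were DMSO as solvent and PDGF (fibroblasts) or CNF1 (keratinocytes). Where used, p38-MAPK inhibitor LN 950 (100 nM) was added 30 min beforehand.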

[21] = Effect on wound healing activity in non-diabetic adult human primary fibroblasts assessed as upregulation of soluble VCAM1 protein levels at 1.96 uM after 24 hrs by bead-based suspension array analysis; conditions: Fibroblast
Fibroblast [22] = experiment: Effect on antioxidant related gene expression in diabetic adult human primary fibroblasts assessed as SOD2 mRNA levels at 9.81 uM after 6 hrs by qPCR analysis
Keratinocyte [23] = experiment: Effect on AQP3 mRNA expression levels in non-diabetic young human primary keratinocytes at 1.96 uM after 6 hrs by qPCR analysis; summary of the method: as §3
Keratinocyte [24] = experiment: Effect on pro-inflammatory related gene expression in non-diabetic young human primary keratinocytes assessed as IL1B mRNA levels at 9.81 uM after 6 hrs by qPCR analysis
Fibroblast [25] = experiment: Effect on antioxidant related gene expression in non-diabetic young human primary fibroblasts assessed as NFE2L2 mRNA levels at 1.96 uM after 6 hrs by qPCR analysis
Keratinocyte [26] = experiment: Effect on MMP1 mRNA expression levels in diabetic adult human primary keratinocytes at 1.96 uM after 6 hrs by qPCR analysis; summary of the method: as §3
Fibroblast [27] = experiment: Effect on transcription factor related gene expression in diabetic adult human primary fibroblasts assessed as JUN mRNA levels at 9.81 uM after 6 hrs by qPCR analysis
[28] = Upregulation of wound healing activity related MCP1 protein levels in non-diabetic adult human primary keratinocytes at 1.96 uM after 24 hrs by bead-based suspension array analysis; conditions: Keratinocyte
Keratinocyte [29] = experiment: Effect on pro-inflammatory related gene expression in non-diabetic adult human primary keratinocytes assessed as PTGS2 mRNA levels at 9.81 uM after 6 hrs by qPCR analysis

C=C(C)[C@@H]1CC[C@]2(CO)CC[C@]3(C)[C@H](CC[C@@H]4[C@@]5(C)CC[C@H](O)C(C)(C)[C@@H]5CC[C@]43C)[C@@H]12 [BETULIN]
fold change (FC) (Fibroblast [1]): 1.7 | Activity [2]: Active | fold change (FC) (Fibroblast [3]): 3.9 | fold change (FC) (Keratinocyte [4]): 12.8 | fold change (FC) (Keratinocyte [5]): 1 | fold change (FC) (Keratinocyte [6]): 4.5 | fold change (FC) (Fibroblast [7]): 5.1 | fold change (FC) (Keratinocyte [8]): 9.7 | fold change (FC) (Keratinocyte [9]): 2.2 | fold change (FC) (Keratinocyte [10]): 0.9 | fold change (FC) (Fibroblast [11]): 1.3 | fold change (FC) (Fibroblast [12]): 2.2 | fold change (FC) (Keratinocyte [13]): 4.3 | fold change (FC) (Fibroblast [14]): 1.4 | Activity [15]: Active | fold change (FC) (Fibroblast [16]): 2 | fold change (FC) (Keratinocyte [17]): 1.8 | fold change (FC) (Fibroblast [18]): 1.7 | fold change (FC) (Keratinocyte [19]): 0.7 | Activity (Fibroblast [20]): Active | Activity [21]: Active | fold change (FC) (Fibroblast [22]): 1.1 | fold change (FC) (Keratinocyte [23]): 0.9 | fold change (FC) (Keratinocyte [24]): 0.9 | fold change (FC) (Fibroblast [25]): 1.2 | fold change (FC) (Keratinocyte [26]): 1.2 | fold change (FC) (Fibroblast [27]): 1.2 | Activity [28]: Active | fold change (FC) (Keratinocyte [29]): 1.3
